These results are taken from ChEMBL document CHEMBL1129933, “Tyrosine kinase inhibitors. 6. Structure-activity relationships among N- and 3-substituted 2,2'-diselenobis(1H-indoles) for inhibition of protein tyrosine kinases and comparative in vitro and in vivo studies against selected sulfur congeners” (J Med Chem, 1997).

Where only a bound is given, the exact number is not on record here.

For orientation: IC50 means the concentration that gives 50% inhibition. As usually defined, the Ki is a measure of affinity in units of concentration, obtained from inhibition or displacement. A high value points to weaker binding.

Test [1] can be described thus: Inhibition of mouse Swiss 3T3 fibroblasts proliferation. The format is functional, cell-based. In outline: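 Swiss 3T3 mouse fibroblast growth assay. IC50 is the concentration reducing cell growth rate by 50%, as the mean of duplicates from at least two separate experiments.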
Test [2] in a line: Inhibition of Src tyrosine kinase. In outline:
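v-src protein came from baculovirus-infected insect cells. Kinase activity was measured as 32P incorporation from ATP into TCA-precipitable random Glu/Tyr (4:1) copolymer. IC50 values are means of duplicates from at least two separate experiments.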

The target in test [3] is T1, Platelet-derived growth factor receptor beta (Mus musculus, UniProt P05622). Description: Inhibition of Platelet-derived growth factor receptor beta (PDGFr). In outline: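 Full-length mouse PDGF-β receptor was overexpressed in baculovirus-infected insect cells and assayed as cell lysates. Read-out was 32P-phosphate transfer from ATP into TCA-precipitable poly(Glu,Tyr) 4:1. IC50 values are means of duplicates from at least two separate experiments.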
T1 sequence (P05622 whole entry): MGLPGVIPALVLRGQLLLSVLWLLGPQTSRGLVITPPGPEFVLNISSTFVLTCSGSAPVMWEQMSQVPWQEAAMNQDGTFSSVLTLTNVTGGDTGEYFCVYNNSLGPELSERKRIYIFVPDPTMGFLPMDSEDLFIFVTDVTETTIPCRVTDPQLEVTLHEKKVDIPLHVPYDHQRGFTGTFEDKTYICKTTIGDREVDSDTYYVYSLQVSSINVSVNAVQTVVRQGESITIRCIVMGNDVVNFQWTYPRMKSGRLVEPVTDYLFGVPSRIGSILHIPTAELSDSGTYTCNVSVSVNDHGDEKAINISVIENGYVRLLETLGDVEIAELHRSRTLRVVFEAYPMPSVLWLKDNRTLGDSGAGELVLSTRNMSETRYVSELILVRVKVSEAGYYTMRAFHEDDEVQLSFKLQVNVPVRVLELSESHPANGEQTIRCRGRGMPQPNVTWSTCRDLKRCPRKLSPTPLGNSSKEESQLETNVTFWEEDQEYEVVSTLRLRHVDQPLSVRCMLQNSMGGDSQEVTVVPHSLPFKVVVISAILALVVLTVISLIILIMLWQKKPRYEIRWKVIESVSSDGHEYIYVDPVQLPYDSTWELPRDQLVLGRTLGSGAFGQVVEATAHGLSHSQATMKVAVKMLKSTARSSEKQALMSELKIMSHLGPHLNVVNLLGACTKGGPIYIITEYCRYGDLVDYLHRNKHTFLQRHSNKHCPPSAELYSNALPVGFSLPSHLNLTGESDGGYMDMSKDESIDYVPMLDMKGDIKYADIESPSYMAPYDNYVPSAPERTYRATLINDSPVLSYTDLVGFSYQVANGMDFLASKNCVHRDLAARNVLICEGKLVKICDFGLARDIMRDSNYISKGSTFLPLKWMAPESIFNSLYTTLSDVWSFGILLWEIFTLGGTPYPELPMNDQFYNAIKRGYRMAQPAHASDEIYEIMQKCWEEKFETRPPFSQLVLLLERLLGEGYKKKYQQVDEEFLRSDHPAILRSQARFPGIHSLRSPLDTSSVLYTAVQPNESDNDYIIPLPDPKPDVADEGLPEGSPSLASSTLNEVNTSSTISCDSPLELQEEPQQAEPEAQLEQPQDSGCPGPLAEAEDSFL

Test [4] relates to A-431. Description: In vivo activity against human A431 epidermoid xenograft, weight change after 0.5 mg/kg/day sc dose for 1-27 days. The format is functional, organism-based. In outline:
(§1)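 Nude mice (NCr nu/nu, 18-22 g) bearing sc A431 fragments in the right axilla (day 0) received continuous sc infusion from an Alzet miniosmotic pump implanted under ketamine-xylazine. Pumps were removed or replaced under lidocaine-epinephrine for longer therapy, in 7-day and 27-day studies. Daily dose was the maximum deliverable without significant precipitation. Weight change was taken as the maximum treatment-related loss.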
Background: In xenograft studies the graft and the host belong to different species.

For test [5], the target named is T2, Epidermal growth factor receptor (Homo sapiens, UniProt P00533). Description: Inhibition of epidermal growth factor receptor (EGFr) using peptide substrate. In outline:
(§2)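 EGFr came from membrane vesicles shed by human A431 carcinoma cells. Activity was measured as 32P-phosphate transfer from ATP into a TCA-precipitable glutamate/tyrosine (4:1) random copolymer. ATP or peptide polymer substrate was varied. Ki was obtained by nonlinear regression with Cleland's equations, comparing slope and intercept determinations to assign the inhibition type.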

The target of test [6] is T2, Epidermal growth factor receptor. Description: Inhibition of epidermal growth factor receptor (EGFr) using ATP substrate. In outline:
as §2

Test [7] is described as follows: Inhibition of Src tyrosine kinase using ATP substrate. In outline: (§3)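 v-src kinase inhibition kinetics were run with either ATP or the Glu/Tyr peptide polymer substrate varied. Ki (µM) was obtained by nonlinear regression using Cleland's equations. Inhibition type was assigned by comparing Ki values from slope and intercept determinations.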
Test [8] has as its target T2, Epidermal growth factor receptor. As to the kind of experiment: Inhibition of epidermal growth factor receptor (EGFr).
A short description of test [9]: Inhibition of Src tyrosine kinase using peptide substrate. In outline:
as §3

Test [10] has as its system A-431. As to the kind of experiment: In vivo activity against human A431 epidermoid xenograft, net cell kill at 0.5 mg/kg/day administered subcutaneously for 1-27 days. Particulars: route subcutaneous. The format is functional. In outline:
(§4)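 Nude mice (NCr nu/nu), 18-22 g, randomized, implanted sc in the right axilla with serially passaged A431 tumor fragments on day 0. Dosing was by ip bolus or continuous sc Alzet miniosmotic pump infusion, by average cage weight. Vehicle was distilled H2O or 10% DMA in 50 mM lactic acid buffer, pH 4.0, depending on compound. Net cell kill = net log reduction in tumor burden between first and last treatments.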

The nature of test [11]: Inhibition of DNA synthesis. The format is functional. In outline: (§5)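 Log-phase cells were drug-treated for 2 h, then exposed for 2 h to 1 µM [methyl-3H]thymidine (DNA), [5-3H]uridine (RNA) or (S)-[4,5-3H]leucine (protein), each at 1 µCi/nmol. Cells were trypsinized into ice-cold 15% TCA, and precipitates were collected on glass-fibre filters, washed, and counted by scintillation.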

Test [12] relates to A-431. Description: In vivo activity against human A431 epidermoid xenograft, tumor growth delay (T-C) at 0.5 mg/kg/day administered subcutaneously for 9-15 days. The conditions noted are these: route subcutaneous.
For test [13], the system named is A-431. As to the kind of experiment: In vivo activity against human A431 epidermoid xenograft, weight change after 0.5 mg/kg/day sc dose for 9-15 days. Particulars: route subcutaneous. The format is functional. In outline: as §1
Test [14] concerns the target T1, Platelet-derived growth factor receptor beta. As to the kind of experiment: Inhibition of platelet-derived growth factor receptor (PDGFr) autophosphorylation. The format is functional. In outline: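 Swiss 3T3 fibroblasts were treated 2 h with a range of compound concentrations, then stimulated 5 min with growth factor. Receptor tyrosine phosphorylation was assessed by cell extraction and western blotting.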

The test system of test [15] is C6. Description: In vivo activity against C6 glioma xenograft, net cell kill at 1.8 mg/kg administered intraperitoneally for 9 days. The format is functional. Particulars: route intraperitoneal. In outline:
(§6)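 […] C6 glioma xenograft, serially passaged in NCr nu/nu nude mice, implanted sc as tumor fragments in the right axilla on day 0. Mice weighed 18-22 g and were randomized. Dosing was ip bolus on a d1-9 daily schedule in 10% DMA in 50 mM lactic acid buffer, pH 4.0, by average cage weight. Weight change is the maximum treatment-related weight loss in the growth delay assay.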

Test [16] has as its system A-431. As to the kind of experiment: In vivo activity against human A431 epidermoid xenograft, tumor growth delay (T-C, days) at 0.5 mg/kg/day administered subcutaneously for 1-27 days. Particulars: route subcutaneous.
The nature of test [17]: Inhibition of RNA synthesis. The format is functional. In outline:
as §5

The target in test [18] is Fibroblast growth factor receptor (Mus musculus, UniProt P21803+Q03142+P16092+Q61851). Description: Inhibition of fibroblast growth factor (bFGF)-mediated autophosphorylation of FGF-R in Swiss 3T3 mouse fibroblasts. The format is functional. In outline: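 Swiss 3T3 fibroblasts were treated 2 h with a range of compound concentrations, then stimulated for 5 min with growth factor (bFGF). Receptor tyrosine phosphorylation was read by extraction and western blotting.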

The nature of test [19]: Inhibition of protein synthesis. The format is functional. In outline:
as §5

Test [20] concerns C6. Description: In vivo activity against C6 glioma xenograft, tumor growth delay (T-C, days) at 1.8 mg/kg ip dose for 9 days. Particulars: route intraperitoneal.
Test [21] relates to C6. As to the kind of experiment: In vivo activity against C6 glioma xenograft, weight change after 1.8 mg/kg ip dose for 9 days. The format is functional. The conditions noted are these: route intraperitoneal. In outline: as §6
For test [22], the system named is A-431. As to the kind of experiment: In vivo activity against human A431 epidermoid xenograft, net cell kill at 0.5 mg/kg/day administered subcutaneously for 9-15 days. The format is functional. The conditions noted are these: route subcutaneous. In outline: as §4
Test [23] concerns the target Epidermal growth factor receptor (Mus musculus) (UniProt Q01279). Description: Inhibition of epidermal growth factor receptor (EGFr) autophosphorylation.

T2 sequence (P00533 whole entry): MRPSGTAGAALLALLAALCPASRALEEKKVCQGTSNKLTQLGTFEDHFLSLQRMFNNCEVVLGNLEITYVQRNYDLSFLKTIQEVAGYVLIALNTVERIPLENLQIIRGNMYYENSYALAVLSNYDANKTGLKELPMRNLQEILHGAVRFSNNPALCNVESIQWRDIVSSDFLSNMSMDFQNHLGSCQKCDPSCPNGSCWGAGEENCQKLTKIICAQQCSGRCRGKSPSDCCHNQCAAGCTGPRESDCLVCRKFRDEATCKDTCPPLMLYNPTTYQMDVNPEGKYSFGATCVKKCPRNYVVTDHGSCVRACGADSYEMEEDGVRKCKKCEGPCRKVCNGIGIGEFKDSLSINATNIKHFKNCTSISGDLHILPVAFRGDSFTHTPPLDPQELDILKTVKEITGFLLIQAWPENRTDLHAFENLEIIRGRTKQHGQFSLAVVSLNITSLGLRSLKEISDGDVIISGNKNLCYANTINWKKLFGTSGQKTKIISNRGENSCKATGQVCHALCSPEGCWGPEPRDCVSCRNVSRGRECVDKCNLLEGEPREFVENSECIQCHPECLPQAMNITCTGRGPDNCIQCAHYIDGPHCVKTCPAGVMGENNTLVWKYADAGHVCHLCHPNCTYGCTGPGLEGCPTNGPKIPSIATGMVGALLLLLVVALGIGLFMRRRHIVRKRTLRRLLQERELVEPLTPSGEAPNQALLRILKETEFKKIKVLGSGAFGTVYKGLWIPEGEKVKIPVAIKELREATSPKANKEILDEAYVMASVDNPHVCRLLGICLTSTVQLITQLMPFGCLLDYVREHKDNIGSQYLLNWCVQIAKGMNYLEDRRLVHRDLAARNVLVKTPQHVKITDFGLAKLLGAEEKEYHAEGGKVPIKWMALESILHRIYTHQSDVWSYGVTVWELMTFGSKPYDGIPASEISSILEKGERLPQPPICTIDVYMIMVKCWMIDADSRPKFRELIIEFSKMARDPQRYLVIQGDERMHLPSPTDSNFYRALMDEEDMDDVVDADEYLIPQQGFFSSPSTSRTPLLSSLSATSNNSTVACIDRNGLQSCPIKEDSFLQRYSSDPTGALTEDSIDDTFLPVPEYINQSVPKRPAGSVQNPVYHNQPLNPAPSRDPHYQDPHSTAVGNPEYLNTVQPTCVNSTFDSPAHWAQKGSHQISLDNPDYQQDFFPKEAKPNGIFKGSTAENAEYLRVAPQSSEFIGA
Chain of Epidermal growth factor receptor (Mus musculus) (Q01279 whole entry, looked up): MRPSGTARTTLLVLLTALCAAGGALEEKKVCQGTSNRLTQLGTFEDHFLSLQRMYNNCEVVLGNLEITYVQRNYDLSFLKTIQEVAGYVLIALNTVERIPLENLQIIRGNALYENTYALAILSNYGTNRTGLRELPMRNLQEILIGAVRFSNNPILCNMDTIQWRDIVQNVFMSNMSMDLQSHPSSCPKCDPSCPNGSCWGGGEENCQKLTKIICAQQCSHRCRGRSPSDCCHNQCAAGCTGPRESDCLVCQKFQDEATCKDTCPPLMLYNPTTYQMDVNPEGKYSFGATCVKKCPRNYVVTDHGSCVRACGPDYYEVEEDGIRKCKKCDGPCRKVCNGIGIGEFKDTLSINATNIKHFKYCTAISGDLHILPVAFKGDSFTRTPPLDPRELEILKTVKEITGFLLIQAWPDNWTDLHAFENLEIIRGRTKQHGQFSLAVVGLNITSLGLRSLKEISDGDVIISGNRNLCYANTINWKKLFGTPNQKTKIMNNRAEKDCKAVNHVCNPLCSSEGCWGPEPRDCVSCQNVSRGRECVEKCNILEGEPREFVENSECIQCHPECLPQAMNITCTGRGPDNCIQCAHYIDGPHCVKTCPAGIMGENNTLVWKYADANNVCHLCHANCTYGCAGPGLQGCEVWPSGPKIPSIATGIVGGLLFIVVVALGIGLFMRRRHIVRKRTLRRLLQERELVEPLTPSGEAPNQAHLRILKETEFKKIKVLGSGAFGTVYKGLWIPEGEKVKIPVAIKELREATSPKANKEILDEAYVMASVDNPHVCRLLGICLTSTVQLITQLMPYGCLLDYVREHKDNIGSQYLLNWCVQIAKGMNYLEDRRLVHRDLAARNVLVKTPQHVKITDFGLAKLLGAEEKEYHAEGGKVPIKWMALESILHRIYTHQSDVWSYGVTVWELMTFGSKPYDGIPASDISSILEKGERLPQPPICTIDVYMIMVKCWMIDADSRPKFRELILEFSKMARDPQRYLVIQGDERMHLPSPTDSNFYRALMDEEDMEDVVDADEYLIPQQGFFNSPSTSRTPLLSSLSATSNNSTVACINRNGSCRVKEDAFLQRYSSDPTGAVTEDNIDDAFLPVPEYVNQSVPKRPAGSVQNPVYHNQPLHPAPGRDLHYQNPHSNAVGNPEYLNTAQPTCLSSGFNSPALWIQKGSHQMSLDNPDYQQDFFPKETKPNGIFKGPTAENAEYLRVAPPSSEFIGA

Take `CNC(=O)c1c([Se][Se]c2[nH]c3ccccc3c2C(=O)NC)[nH]c2ccccc12`: the IC50 in [1] (Mus musculus) is 1 µM; in [2], 2.8 µM; in test [3] it was 8 µM.
For `CCN(CC)CCNC(=O)c1c([Se][Se]c2c(C(=O)NCCN(CC)CC)c3ccccc3n2C)n(C)c2ccccc12` the same measures were 19.5 µM, 1.8 µM and 3.4 µM.
For the compound `Cn1c([Se][Se]c2c(C(=O)O)c3ccccc3n2C)c(C(=O)O)c2ccccc21`, the concentration for half-maximal inhibition (IC50) in test [1] (Mus musculus) is 8 µM; in [2], 2.4 µM; in test [3] it was 17.4 µM.
For the compound `N[C@H](Cc1c([Se][Se]c2[nH]c3ccccc3c2C[C@H](N)C(=O)NCc2ccccc2)[nH]c2ccccc12)C(=O)NCc1ccccc1` (stereo in doubt; 33) [listing 1 of 2 here], the Weight change entry in the test on A-431 [4] is reported as “Weight gain”.
As to `CNC(=O)c1c([Se][Se]c2c(C(=O)NC)c3ccccc3n2C)n(C)c2ccccc12`, the Ki came out at 3.9 µM in test [5], 3.1 µM in test [6], 0.8 µM in [7] and 0.6 µM in test [9]. Also, the IC50 in test [1] (Mus musculus) is 5.5 µM; in test [2] it was 0.4 µM; in test [8], 6.1 µM; in [3], 4.7 µM.
In the case of `N[C@H](Cc1c([Se][Se]c2[nH]c3ccccc3c2C[C@H](N)C(=O)NCc2ccccc2)[nH]c2ccccc12)C(=O)NCc1ccccc1` (stereo in doubt; 33) [listing 2 of 2 here], the Net cell kill was -0.4 log10 with A-431 [10], -0.2 log10 with C6 [15] and -0.2 log10 in the test with A-431 [22]. The half-maximal inhibitory concentration (IC50) worked out at 0.18 µM in [11]; 0.54 µM in test [1] (Mus musculus); 0.57 µM in [14]; 2 µM in test [2]; 0.35 µM in test [17]; 0.2 µM in [18]. Also, the IC50 in test [19] amounted to 0.17 µM; in test [8], 0.9 µM; in test [3], 14.1 µM; in test [23] it was 4.2 µM. The T-C stood at 2.2 days with A-431 [12], 10.8 days with A-431 [16] and 2 days in the test with C6 [20]. Besides, the Weight change is -0.2 g in the test with A-431 [13] and -0.9 g with C6 [21].
In the case of `O=C(NCc1ccccc1)[C@H](Cc1c([Se]c2[nH]c3ccccc3c2C[C@@H](NC(=O)C(F)(F)F)C(=O)NCc2ccccc2)[nH]c2ccccc12)NC(=O)C(F)(F)F`, the 50% inhibitory concentration (IC50) in test [2], in test [8] and in test [3] was more than 50 µM throughout.
Consider `N[C@H](Cc1c([Se][Se]c2[nH]c3ccccc3c2C[C@H](N)C(=O)NCc2ccccc2)[nH]c2ccccc12)C(=O)NCc1ccccc1` (stereo in doubt; 34), for which the Ki worked out at 5.6 µM in test [5] and 2.7 µM in [6]. Further, the IC50 in test [1] is 0.6 µM; in test [2] it was 3.8 µM; in test [8] it was 1.3 µM; in test [3], 25.5 µM.
On to `CNC(=O)c1c(SSc2c(C(=O)NC)c3ccccc3n2C)n(C)c2ccccc12`, for which the inhibition constant (Ki) in test [5] came to 3.9 µM; in test [6], 2.3 µM; in test [7], 8 µM; in [9] it was 1.4 µM. Besides, the results for the half-inhibitory concentration (IC50) in [2], in [8] and in [3] were 6.7 µM, 6.9 µM and 28.1 µM, respectively.
Consider `CCN(CC)CCNC(=O)c1c([Se][Se]c2[nH]c3ccccc3c2C(=O)NCCN(CC)CC)[nH]c2ccccc12`, for which the half-inhibitory concentration (IC50) in test [1] (Mus musculus) is 8 µM; in [2], 3.6 µM; in [3], 12.8 µM.
For `Cn1c([Se][Se]c2c(C(=O)OC(C)(C)C)c3ccccc3n2C)c(C(=O)OC(C)(C)C)c2ccccc21`, the IC50 in test [2] is 1.5 µM; in [8], more than 100 µM; in [3], more than 31 µM.
For `CCN(CC)CCn1c([Se][Se]c2c(C(=O)NC)c3ccccc3n2CCN(CC)CC)c(C(=O)NC)c2ccccc21`, the results for the IC50 in [2] and in test [3] were 1.7 µM and 50 µM, respectively.
In the case of `O=C(NCc1ccccc1)[C@H](Cc1c([Se][Se]c2[nH]c3ccccc3c2C[C@@H](NC(=O)C(F)(F)F)C(=O)NCc2ccccc2)[nH]c2ccccc12)NC(=O)C(F)(F)F`, the 50% inhibitory concentration (IC50) in [2] is 6.2 µM; in test [8], 7 µM; in test [3], more than 50 µM.
